Tests used:
[1] = Phase 1 pharmacokinetics of ilorasertib in plasma; type: in vivo, human; settings: for half-life: 480 mg, t1/2, arm B
Procedure, shortened: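 Arm A patients took oral test compound once weekly, in the morning, on days 1, 8 and 15 of 28-day cycles, at 10–690 mg. Plasma was sampled intensively up to 72 h after dosing on days 1 and 15. Noncompartmental analysis gave Cmax, Tmax, t½, AUCt and AUC∞, plus dose-normalized values. Results are summarized by dose level as mean ± SD, with individual values where N=1.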

[2] = system: patients with hematologic malignancies; assay: Phase 1 safety and tolerability; type: in vivo
Procedure, shortened: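 Four arms each ran 28-day cycles: oral once weekly (A), oral twice weekly (B), oral once weekly with IV/SC azacitidine on days 1–7 (C), and IV once weekly (D). Dose escalation followed a modified continual reassessment method, with MTD defined as a 30% DLT rate by logistic regression. Toxicity was graded continuously by CTCAE v4.0, with labs, ECG, MUGA/echocardiogram and vital signs monitored.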

## Nc1ncc(-c2cnn(CCO)c2)c2scc(-c3ccc(NC(=O)Nc4cccc(F)c4)cc3)c12 [Ilorasertib]
[1]; human, plasma, po, 40 mg, Tmax, arm A, oral once weekly, first dose, N=1
  Tmax: 3 h
[1]; human, plasma, po, 80 mg
  AUC(0-inf): 1260 ± 410 ng·h/mL
  AUC(0-t): 1220 ± 410 ng·h/mL
[1]; human, plasma, po, 160 mg
  AUC(0-inf): 3240 ± 1490 ng·h/mL
[1]; human, plasma, po, 240 mg
  AUC(0-inf): 4190 ± 3230 ng·h/mL
[1]; human, plasma, po, 320 mg, AUC0–24, arm B, oral twice weekly, 320 mg, day 1, N=6, mean ± SD
  AUC(0-t): 29700 ± 19000 ng·h/mL
[1]; human, plasma, po, 320 mg, AUC0–24, arm B, oral twice weekly, 320 mg, day 15, N=4, mean ± SD
  AUC(0-t): 30700 ± 15000 ng·h/mL
[1]; human, plasma, po, 340 mg
  AUC(0-inf): 6010 ± 710 ng·h/mL
[1]; human, plasma, po, 440 mg
  AUC(0-inf): 14100 ± 7940 ng·h/mL
  AUC(0-t): 13500 ± 7520 ng·h/mL
[1]; human, plasma, po, oral twice weekly, day 1, N=7
  half-life: 14.9 ± 3.2 h
[1]; human, plasma, po, oral twice weekly, day 15, N=7
  half-life: 15.3 ± 5.1 h
[1]; human, plasma, po, 540 mg
  AUC(0-inf): 6010 ± 1230 ng·h/mL
[1]; human, plasma, po, 540 mg, AUC0–24, arm A, oral once weekly, first dose, N=3, mean ± SD
  AUC(0-t): 5800 ± 1080 ng·h/mL
[1]; human, plasma, po, 640 mg
  AUC(0-inf): 20300 ± 15000 ng·h/mL
[1]; human, plasma, po, 640 mg, AUC0–24, arm A, oral once weekly, first dose, N=6, mean ± SD
  AUC(0-t): 19700 ± 14800 ng·h/mL
[1]; human, plasma, po, 690 mg
  AUC(0-inf): 8460 ng·h/mL
[1]; in vivo
  renal excretion of ilorasertib as the parent drug: negligible
[1]; oral, 80- to 690-mg dose range
  dose proportionality of Cmax and AUC∞: generally dose proportional
[2]; 42 of 52 patients
  patients reporting grade 3 or 4 adverse events: 80.8%
[2]; 51 of 52 patients
  patients reporting at least 1 treatment-emergent adverse event: 98.1%
[2]; 52 patients, all arms
  grade 3/4 adverse event: anemia: 13.5%
  grade 3/4 adverse event: hypertension: 28.8%
  grade 3/4 adverse event: hypokalemia: 15.4%
  grade 3/4 adverse event: hypophosphatemia: 11.5%
  grade 3 or 4 adverse events related to ilorasertib: hypertension: 17.3%
  grade 3 or 4 adverse events related to ilorasertib: pancreatitis: 3.8%
  grade 3 or 4 adverse events related to ilorasertib: proteinuria: 3.8%
[2]; all arms, N=52
  Treatment-emergent adverse events, any grade: Anemia: 7 (13.5) n (%)
  Treatment-emergent adverse events, any grade: Any event: 51 (98.1) n (%)
  Treatment-emergent adverse events, any grade: Arthralgia: 8 (15.4) n (%)
  Treatment-emergent adverse events, any grade: Bone pain: 8 (15.4) n (%)
  Treatment-emergent adverse events, any grade: Decreased appetite: 8 (15.4 n (%)
  Treatment-emergent adverse events, any grade: Diarrhea: 23 (44.2) n (%)
  Treatment-emergent adverse events, any grade: Epistaxis: 7 (13.5) n (%)
  Treatment-emergent adverse events, any grade: Fatigue: 11 (21.2) n (%)
  Treatment-emergent adverse events, any grade: Headache: 8 (15.4) n (%)
  Treatment-emergent adverse events, any grade: Hypertension: 17 (32.7) n (%)
  Treatment-emergent adverse events, any grade: Hypokalemia: 18 (34.6) n (%)
  Treatment-emergent adverse events, any grade: Hypomagnesemia: 10 (19.2) n (%)
  Treatment-emergent adverse events, any grade: Hypophosphatemia: 9 (17.3) n (%)
  Treatment-emergent adverse events, any grade: Nausea: 23 (44.2) n (%)
  Treatment-emergent adverse events, any grade: Peripheral edema: 11 (21.2) n (%)
  Treatment-emergent adverse events, any grade: Proteinuria: 19 (36.5) n (%)
  Treatment-emergent adverse events, any grade: Pyrexia: 8 (15.4) n (%)
  Treatment-emergent adverse events, any grade: Vomiting: 10 (19.2) n (%)
  Treatment-emergent adverse events, grade 3/4: Acute renal failure: 3 (5.8) n (%)
  Treatment-emergent adverse events, grade 3/4: Anemia: 7 (13.5) n (%)
  Treatment-emergent adverse events, grade 3/4: Any grade 3/4 event: 42 (80.8) n (%)
  Treatment-emergent adverse events, grade 3/4: Bacteremia: 3 (5.8) n (%)
  Treatment-emergent adverse events, grade 3/4: Febrile neutropenia: 4 (7.7) n (%)
  Treatment-emergent adverse events, grade 3/4: Fungal pneumonia: 4 (7.7) n (%)
  Treatment-emergent adverse events, grade 3/4: Hypertension: 15 (28.8) n (%)
  Treatment-emergent adverse events, grade 3/4: Hypokalemia: 8 (15.4) n (%)
  Treatment-emergent adverse events, grade 3/4: Hypophosphatemia: 6 (11.5) n (%)
  Treatment-emergent adverse events, grade 3/4: Hypotension: 3 (5.8) n (%)
  Treatment-emergent adverse events, grade 3/4: Pneumonia: 4 (7.7) n (%)
  Treatment-emergent adverse events, grade 3/4: Proteinuria: 4 (7.7) n (%)
  Treatment-emergent adverse events, grade 3/4: Sepsis: 3 (5.8) n (%)
[2]; arm A, PO once weekly monotherapy, 640 mg, 6 patients
  DLTs: Grade 3 pancreatitis ^a
[2]; arm A, oral monotherapy once weekly
  recommended phase 2 dose (RPTD): 540 mg
[2]; arm B, 320 or 480 mg twice weekly
  DLTs: No DLTs
[2]; arm B, oral monotherapy twice weekly
  recommended phase 2 dose (RPTD): 480 mg
[2]; arm D, IV once weekly, 32 mg
  DLTs: No DLTs
